Values belong to the compound of their own block, whether it stands above or below them.
Columns and labels:
Albumin = Albumin (Homo sapiens, UniProt P02768); test: Binding affinity to human serum albumin at 100 uM by analytical ultracentrifugation analysis relative to liraglutide; assay type: ADME; conditions: isolated protein
Outline: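 Sedimentation-velocity analytical ultracentrifugation of 100 μM analogue with 10 μM purified monomeric HSA in PBS, pH 7.4, at 20 °C and 40 000 rpm, read at 250 nm. Free fraction Φ = c_free/(c_tot − c_HSA). Three experiments were averaged, with SD.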

[1] = Clearance in Gottingen mini pig at 0.5 nmol/kg, iv; assay type: ADME, organism-based, Sus scrofa; conditions: Gottingen minipig, in vivo
Outline: (§1)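 Göttingen mini-pigs received a single i.v. or s.c. dose, sized to individual body weight. Twelve blood samples were taken up to 288 h into ice-cooled EDTA tubes, then centrifuged at 4 °C. Plasma was frozen until GLP-1 analogue was measured by ELISA or LC/MS. Cl, Vz, T1/2, Tmax, MRT and F came from noncompartmental analysis.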

[2] = Apparent volume of distribution in Gottingen mini pig at 0.5 nmol/kg, iv; assay type: ADME, organism-based, Sus scrofa; conditions: Gottingen minipig, in vivo, read-out: Vz; outline: as §1
[3] = Half life in Gottingen mini pig at 0.5 nmol/kg, iv; assay type: ADME, organism-based, Sus scrofa; conditions: Gottingen minipig, in vivo; outline: as §1
[4] = Mean residence time in Gottingen mini pig at 1 nmol/kg, sc; assay type: ADME, organism-based, Sus scrofa; conditions: Gottingen minipig, in vivo; outline: as §1
[5] = Bioavailability in Gottingen mini pig at 1 nmol/kg, sc; assay type: ADME, organism-based, Sus scrofa; conditions: Gottingen minipig, in vivo; outline: as §1
Homo sapiens = organism: Homo sapiens; test: Half life in human; assay type: ADME, organism-based; conditions: in vivo
Sus scrofa [6] = test: Clearance in Gottingen mini pig at 2 nmol/kg, iv; assay type: ADME, organism-based; conditions: in vivo; outline: as §1
Sus scrofa [7] = test: Apparent volume of distribution in Gottingen mini pig at 2 nmol/kg, iv; assay type: ADME, organism-based; conditions: in vivo; outline: as §1
Sus scrofa [8] = test: Half life in Gottingen mini pig at 2 nmol/kg, iv; assay type: ADME, organism-based; conditions: in vivo; outline: as §1
Sus scrofa [9] = test: Tmax in Gottingen mini pig at 2 nmol/kg, sc; assay type: ADME, organism-based; conditions: in vivo; outline: as §1
Sus scrofa [10] = test: Mean residence time in Gottingen mini pig at 2 nmol/kg, sc; assay type: ADME, organism-based; conditions: in vivo; outline: as §1
Sus scrofa [11] = test: Bioavailability in Gottingen mini pig at 2 nmol/kg, sc; assay type: ADME, organism-based; conditions: in vivo; outline: as §1
Mus musculus = test: Antihyperglycaemic activity in sc dosed db/db mouse assessed as reduction of blood glucose level up to 48 hrs by glucose oxidase method; assay type: functional, organism-based
Outline: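 Male db/db mice (10–12 weeks old, blood glucose above 10 mM), group-housed, fed chow and acidified water ad libitum. Doses of 0.3–100 nmol/kg were given s.c. at 6 mL/kg in 50 mM phosphate with 0.05% Tween 80, pH 8. Tail-tip capillary blood glucose was measured by glucose oxidase at 0, 1, 2, 3, 6, 24 and 48 h. […] Values are mean ± SEM.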

Chain of Albumin (P02768 whole entry): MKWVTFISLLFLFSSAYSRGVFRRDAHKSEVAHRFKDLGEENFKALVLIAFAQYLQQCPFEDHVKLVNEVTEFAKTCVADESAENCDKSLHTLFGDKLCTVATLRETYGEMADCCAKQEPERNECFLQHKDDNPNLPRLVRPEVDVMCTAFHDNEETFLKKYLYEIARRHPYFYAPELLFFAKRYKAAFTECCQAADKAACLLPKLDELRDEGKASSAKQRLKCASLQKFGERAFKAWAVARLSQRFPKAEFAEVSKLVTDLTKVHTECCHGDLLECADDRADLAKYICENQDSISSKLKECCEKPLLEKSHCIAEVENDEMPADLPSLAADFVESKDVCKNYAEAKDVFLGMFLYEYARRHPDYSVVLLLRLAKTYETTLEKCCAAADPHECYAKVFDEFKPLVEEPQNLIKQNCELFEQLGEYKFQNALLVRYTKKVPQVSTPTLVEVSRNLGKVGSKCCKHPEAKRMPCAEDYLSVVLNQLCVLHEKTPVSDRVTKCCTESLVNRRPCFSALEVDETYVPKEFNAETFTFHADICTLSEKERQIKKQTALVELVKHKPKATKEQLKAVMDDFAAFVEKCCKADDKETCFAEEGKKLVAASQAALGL

Activity (Albumin): Not Active
Compound: CC[C@H](C)[C@H](NC(=O)[C@H](Cc1ccccc1)NC(=O)[C@H](CCC(=O)O)NC(=O)[C@H](CCCCNC(=O)COCCOCCNC(=O)COCCOCCNC(=O)CC[C@H](NC(=O)CCCCCCCCCCCCCCCCC(=O)O)C(=O)O)NC(=O)[C@H](C)NC(=O)[C@H](C)NC(=O)[C@H](CCC(N)=O)NC(=O)CNC(=O)[C@H](CCC(=O)O)NC(=O)[C@H](CC(C)C)NC(=O)[C@H](Cc1ccc(O)cc1)NC(=O)[C@H](CO)NC(=O)[C@H](CO)NC(=O)[C@@H](NC(=O)[C@H](CC(=O)O)NC(=O)[C@H](CO)NC(=O)[C@@H](NC(=O)[C@H](Cc1ccccc1)NC(=O)[C@@H](NC(=O)CNC(=O)[C@H](CCC(=O)O)NC(=O)[C@H](C)NC(=O)[C@@H](N)Cc1c[nH]cn1)[C@@H](C)O)[C@@H](C)O)C(C)C)C(=O)N[C@@H](C)C(=O)N[C@@H](Cc1c[nH]c2ccccc12)C(=O)N[C@@H](CC(C)C)C(=O)N[C@H](C(=O)N[C@@H](CCCNC(=N)N)C(=O)NCC(=O)N[C@@H](CCCNC(=N)N)C(=O)NCC(=O)O)C(C)C

clearance [1]: 3.8 mL/h/kg
Vd [2]: 0.0674 L/kg
half-life [3]: 12.4 h
MRT [4]: 23 h
bioavailability [5]: 66%
Compound: CCCCCCCCCCCCCCCC(=O)N[C@@H](CCC(=O)NCCCC[C@H](NC(=O)[C@H](C)NC(=O)[C@H](C)NC(=O)[C@H](CCC(N)=O)NC(=O)CNC(=O)[C@H](CCC(=O)O)NC(=O)[C@H](CC(C)C)NC(=O)[C@H](Cc1ccc(O)cc1)NC(=O)[C@H](CO)NC(=O)[C@H](CO)NC(=O)[C@@H](NC(=O)[C@H](CC(=O)O)NC(=O)[C@H](CO)NC(=O)[C@@H](NC(=O)[C@H](Cc1ccccc1)NC(=O)[C@@H](NC(=O)CNC(=O)[C@H](CCC(=O)O)NC(=O)[C@H](C)NC(=O)[C@@H](N)Cc1cnc[nH]1)[C@@H](C)O)[C@@H](C)O)C(C)C)C(=O)N[C@@H](CCC(=O)O)C(=O)N[C@@H](Cc1ccccc1)C(=O)N[C@H](C(=O)N[C@@H](C)C(=O)N[C@@H](Cc1c[nH]c2ccccc12)C(=O)N[C@@H](CC(C)C)C(=O)N[C@H](C(=O)N[C@@H](CCCNC(=N)N)C(=O)NCC(=O)N[C@@H](CCCNC(=N)N)C(=O)NCC(=O)O)C(C)C)[C@@H](C)CC)C(=O)O [LIRAGLUTIDE]

t1/2 (Homo sapiens): 165 h
CL (Sus scrofa [6]): 1.6 mL/h/kg
Vz (Sus scrofa [7]): 0.1019 L/kg
t1/2 (Sus scrofa [8]): 46.1 h
Tmax (Sus scrofa [9]): 12 h
MRT (Sus scrofa [10]): 63.6 h
F (Sus scrofa [11]): 94%
EC50 (Mus musculus): < 2 nmol/kg
Compound: SEMAGLUTIDE

Source: ChEMBL document CHEMBL3616405 (J Med Chem, 2015)
